Columns and labels:
[1] = biological target: Glutamate receptor ionotropic, NMDA 2B (Rattus norvegicus) (UniProt Q00960); assay: Binding affinity to NMDAR NR2B in Sprague-Dawley rat brain hippocampus assessed per mg of protein; assay type: tissue-based; conditions: tested as the 18F-labelled form
Summary of the method: (§1)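 Saturation binding on mounted rat brain tissue sections. Sections were pre-incubated twice for 10 min at r.t. in 50 mM Tris-HCl pH 7.4 with 10 mM EDTA, then exposed to free [18F] ligand at 0.15–48 nM. Washes were 5, 5 and 15 min in 50 mM Tris-HCl pH 7.4 at 4 °C, followed by a cold distilled-water dip and drying on a hot plate. Autoradiographic optical densities (DLU/mm²) were converted with spiked brain-homogenate standards. Specific binding was taken as total minus nonspecific for each region. Kd and Bmax were obtained from Scatchard plots.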

[2] = biological target: Glutamate receptor ionotropic, NMDA 2B (Rattus norvegicus) (UniProt Q00960); assay: Ratio of Bmax to Kd at NMDAR NR2B in Sprague-Dawley rat brain cortex; conditions: tested as the 18F-labelled form
Summary of the method: (§2)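 Bmax/Kd ratio for each brain region. Bmax and Kd came from Scatchard analysis of specific autoradiographic binding on rat brain sections. Free [18F] ligand ran from 0.15 to 48 nM, with Tris-HCl pH 7.4 pre-incubation and cold washes. Radioactivity was calibrated against spiked tissue-homogenate standards.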

[3] = biological target: Glutamate receptor ionotropic, NMDA 2B (Rattus norvegicus) (UniProt Q00960); assay: Binding affinity to NMDAR NR2B in Sprague-Dawley rat brain striatum assessed per mg of protein; assay type: tissue-based; conditions: tested as the 18F-labelled form; summary of the method: as §1
[4] = biological target: Glutamate receptor ionotropic, NMDA 2B (Rattus norvegicus) (UniProt Q00960); assay: Binding affinity to NMDAR NR2B in Sprague-Dawley rat brain thalamus assessed per mg of protein; assay type: tissue-based; conditions: tested as the 18F-labelled form; summary of the method: as §1
[5] = biological target: Glutamate receptor ionotropic, NMDA 2B (Rattus norvegicus) (UniProt Q00960); assay: Binding affinity to NMDAR NR2B in Sprague-Dawley rat brain olfactory tubercle assessed per mg of protein; assay type: tissue-based; conditions: tested as the 18F-labelled form; summary of the method: as §1
[6] = biological target: Glutamate receptor ionotropic, NMDA 2B (Rattus norvegicus) (UniProt Q00960); assay: Ratio of Bmax to Kd at NMDAR NR2B in Sprague-Dawley rat brain hippocampus; assay type: tissue-based; conditions: tested as the 18F-labelled form; summary of the method: as §2
[7] = biological target: Glutamate receptor ionotropic, NMDA 2B (Rattus norvegicus) (UniProt Q00960); assay: Binding affinity to NMDAR NR2B in Sprague-Dawley rat brain cortex assessed per mg of protein; assay type: tissue-based; conditions: tested as the 18F-labelled form; summary of the method: as §1
[8] = biological target: Glutamate receptor ionotropic, NMDA 2B (Rattus norvegicus) (UniProt Q00960); assay: Ratio of Bmax to Kd at NMDAR NR2B in Sprague-Dawley rat brain striatum; assay type: tissue-based; conditions: tested as the 18F-labelled form; summary of the method: as §2
[9] = biological target: Glutamate receptor ionotropic, NMDA 2B (Rattus norvegicus) (UniProt Q00960); assay: Ratio of Bmax to Kd at NMDAR NR2B in Sprague-Dawley rat brain olfactory tubercle; assay type: tissue-based; conditions: tested as the 18F-labelled form; summary of the method: as §2
[10] = biological target: Glutamate receptor ionotropic, NMDA 2B (Rattus norvegicus) (UniProt Q00960); assay: Ratio of Bmax to Kd at NMDAR NR2B in Sprague-Dawley rat brain thalamus; assay type: tissue-based; conditions: tested as the 18F-labelled form; summary of the method: as §2
Hippocampus = assay: Drug uptake in Sprague-Dawley rat hippocampus at 8 nM after 90 mins by autoradiography analysis; assay type: ADME, tissue-based; conditions: 1.5 h, 0.008 µM
Cerebellum = assay: Drug uptake in Sprague-Dawley rat cerebellum at 8 nM after 90 mins by autoradiography analysis; assay type: ADME, tissue-based; conditions: 1.5 h, 0.008 µM
Nucleic Acid = assay: Ratio of drug uptake in […] in Sprague-Dawley rat at 8 nM after 90 mins by autoradiography analysis; assay type: ADME, tissue-based; conditions: 1.5 h, 0.008 µM
Striatum = assay: Binding to Sprague-Dawley rat striatum sections at 8 nM after 90 mins by autoradiography analysis; conditions: in vitro, 1.5 h, 0.008 µM
[11] = biological target: T1, Glutamate receptor ionotropic, NMDA 2B (Rattus norvegicus, UniProt Q00960); assay: Binding affinity to NMDAR NR2B in Sprague-Dawley rat brain hippocampus; assay type: tissue-based; summary of the method: as §1
T1 sequence (Q00960 whole entry): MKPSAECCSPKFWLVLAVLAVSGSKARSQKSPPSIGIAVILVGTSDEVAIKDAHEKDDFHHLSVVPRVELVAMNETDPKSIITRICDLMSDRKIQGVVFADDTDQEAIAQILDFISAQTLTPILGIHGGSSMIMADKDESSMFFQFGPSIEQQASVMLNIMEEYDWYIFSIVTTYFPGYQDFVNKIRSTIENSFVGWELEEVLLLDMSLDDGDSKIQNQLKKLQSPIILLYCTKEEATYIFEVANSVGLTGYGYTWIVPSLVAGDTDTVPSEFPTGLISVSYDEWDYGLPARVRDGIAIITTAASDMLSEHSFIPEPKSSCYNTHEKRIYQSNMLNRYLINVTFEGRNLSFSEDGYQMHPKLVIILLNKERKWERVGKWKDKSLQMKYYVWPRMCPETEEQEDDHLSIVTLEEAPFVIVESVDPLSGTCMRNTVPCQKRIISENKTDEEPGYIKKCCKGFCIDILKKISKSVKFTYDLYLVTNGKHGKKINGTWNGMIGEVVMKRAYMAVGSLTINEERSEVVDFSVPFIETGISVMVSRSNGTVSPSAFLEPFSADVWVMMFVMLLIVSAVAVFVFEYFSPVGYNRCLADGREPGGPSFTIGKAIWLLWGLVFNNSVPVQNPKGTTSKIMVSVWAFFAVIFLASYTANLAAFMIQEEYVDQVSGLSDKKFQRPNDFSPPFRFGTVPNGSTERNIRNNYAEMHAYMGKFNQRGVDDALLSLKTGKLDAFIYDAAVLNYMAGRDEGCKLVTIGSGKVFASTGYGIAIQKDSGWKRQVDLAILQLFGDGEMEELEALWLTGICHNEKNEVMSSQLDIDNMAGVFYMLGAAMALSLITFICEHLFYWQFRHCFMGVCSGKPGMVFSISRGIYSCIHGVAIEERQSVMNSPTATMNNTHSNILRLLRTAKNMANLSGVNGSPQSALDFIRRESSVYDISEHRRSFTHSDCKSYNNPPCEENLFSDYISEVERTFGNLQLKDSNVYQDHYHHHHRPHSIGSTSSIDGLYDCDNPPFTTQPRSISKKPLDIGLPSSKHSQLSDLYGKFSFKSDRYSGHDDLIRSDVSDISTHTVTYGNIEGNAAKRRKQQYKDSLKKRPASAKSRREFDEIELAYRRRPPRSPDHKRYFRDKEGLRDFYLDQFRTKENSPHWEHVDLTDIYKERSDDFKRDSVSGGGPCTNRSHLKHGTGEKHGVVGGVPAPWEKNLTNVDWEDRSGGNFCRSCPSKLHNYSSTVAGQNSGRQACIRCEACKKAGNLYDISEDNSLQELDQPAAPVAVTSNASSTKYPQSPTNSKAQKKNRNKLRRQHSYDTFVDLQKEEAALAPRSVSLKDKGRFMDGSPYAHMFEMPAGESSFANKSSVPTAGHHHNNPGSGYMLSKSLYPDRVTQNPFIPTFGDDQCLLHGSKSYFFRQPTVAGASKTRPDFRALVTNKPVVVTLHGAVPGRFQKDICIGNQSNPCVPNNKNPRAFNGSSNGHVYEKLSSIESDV

Brain = assay: Drug uptake in Sprague-Dawley rat brain at 8 nM after 90 mins by autoradiography analysis in presence of 10 uM Ro 256981; assay type: ADME, tissue-based; conditions: 1.5 h, 0.008 µM
[12] = biological target: T1, Glutamate receptor ionotropic, NMDA 2B; assay: Binding affinity to NMDAR NR2B in Sprague-Dawley rat brain thalamus; assay type: tissue-based; summary of the method: as §1
[13] = biological target: T1, Glutamate receptor ionotropic, NMDA 2B; assay: Binding affinity to NMDAR NR2B in Sprague-Dawley rat brain olfactory tubercle; assay type: tissue-based; summary of the method: as §1
[14] = biological target: T1, Glutamate receptor ionotropic, NMDA 2B; assay: Binding affinity to NMDAR NR2B in Sprague-Dawley rat brain cortex; assay type: tissue-based; summary of the method: as §1
[15] = Drug uptake in Sprague-Dawley rat olfactory tubercle at 8 nM after 90 mins by autoradiography analysis; assay type: ADME, tissue-based; conditions: 1.5 h, 0.008 µM
[16] = Drug uptake in Sprague-Dawley rat forebrain at 8 nM after 90 mins by autoradiography analysis; conditions: 1.5 h, 0.008 µM
[17] = Lipophilicity, log D of the compound in octanol-[…] at 10 uM after 40 mins by shake flask method; assay type: physicochemical
Summary of the method: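 Shake-flask method. Tubes held 1 mL octanol and 1 mL […] buffer plus [18F] tracer, were stirred for 40 min and centrifuged for 5 min. Two 100 µL aliquots from each phase were gamma-counted. logD7.4 was calculated from the ratio of octanol to aqueous radioactivity. Four tubes were used.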

Cortex = assay: Drug uptake in Sprague-Dawley rat cortex at 8 nM after 90 mins by autoradiography analysis; assay type: ADME, tissue-based; conditions: 1.5 h, 0.008 µM
Thalamus = assay: Drug uptake in Sprague-Dawley rat thalamus at 8 nM after 90 mins by autoradiography analysis; assay type: ADME, tissue-based; conditions: 1.5 h, 0.008 µM
[18] = biological target: T1, Glutamate receptor ionotropic, NMDA 2B; assay: Binding affinity to NMDAR NR2B in Sprague-Dawley rat brain striatum; assay type: tissue-based; summary of the method: as §1

Glutamate receptor ionotropic, NMDA 2B (Rattus norvegicus), sequence (Q00960 27-1482 limits assumed): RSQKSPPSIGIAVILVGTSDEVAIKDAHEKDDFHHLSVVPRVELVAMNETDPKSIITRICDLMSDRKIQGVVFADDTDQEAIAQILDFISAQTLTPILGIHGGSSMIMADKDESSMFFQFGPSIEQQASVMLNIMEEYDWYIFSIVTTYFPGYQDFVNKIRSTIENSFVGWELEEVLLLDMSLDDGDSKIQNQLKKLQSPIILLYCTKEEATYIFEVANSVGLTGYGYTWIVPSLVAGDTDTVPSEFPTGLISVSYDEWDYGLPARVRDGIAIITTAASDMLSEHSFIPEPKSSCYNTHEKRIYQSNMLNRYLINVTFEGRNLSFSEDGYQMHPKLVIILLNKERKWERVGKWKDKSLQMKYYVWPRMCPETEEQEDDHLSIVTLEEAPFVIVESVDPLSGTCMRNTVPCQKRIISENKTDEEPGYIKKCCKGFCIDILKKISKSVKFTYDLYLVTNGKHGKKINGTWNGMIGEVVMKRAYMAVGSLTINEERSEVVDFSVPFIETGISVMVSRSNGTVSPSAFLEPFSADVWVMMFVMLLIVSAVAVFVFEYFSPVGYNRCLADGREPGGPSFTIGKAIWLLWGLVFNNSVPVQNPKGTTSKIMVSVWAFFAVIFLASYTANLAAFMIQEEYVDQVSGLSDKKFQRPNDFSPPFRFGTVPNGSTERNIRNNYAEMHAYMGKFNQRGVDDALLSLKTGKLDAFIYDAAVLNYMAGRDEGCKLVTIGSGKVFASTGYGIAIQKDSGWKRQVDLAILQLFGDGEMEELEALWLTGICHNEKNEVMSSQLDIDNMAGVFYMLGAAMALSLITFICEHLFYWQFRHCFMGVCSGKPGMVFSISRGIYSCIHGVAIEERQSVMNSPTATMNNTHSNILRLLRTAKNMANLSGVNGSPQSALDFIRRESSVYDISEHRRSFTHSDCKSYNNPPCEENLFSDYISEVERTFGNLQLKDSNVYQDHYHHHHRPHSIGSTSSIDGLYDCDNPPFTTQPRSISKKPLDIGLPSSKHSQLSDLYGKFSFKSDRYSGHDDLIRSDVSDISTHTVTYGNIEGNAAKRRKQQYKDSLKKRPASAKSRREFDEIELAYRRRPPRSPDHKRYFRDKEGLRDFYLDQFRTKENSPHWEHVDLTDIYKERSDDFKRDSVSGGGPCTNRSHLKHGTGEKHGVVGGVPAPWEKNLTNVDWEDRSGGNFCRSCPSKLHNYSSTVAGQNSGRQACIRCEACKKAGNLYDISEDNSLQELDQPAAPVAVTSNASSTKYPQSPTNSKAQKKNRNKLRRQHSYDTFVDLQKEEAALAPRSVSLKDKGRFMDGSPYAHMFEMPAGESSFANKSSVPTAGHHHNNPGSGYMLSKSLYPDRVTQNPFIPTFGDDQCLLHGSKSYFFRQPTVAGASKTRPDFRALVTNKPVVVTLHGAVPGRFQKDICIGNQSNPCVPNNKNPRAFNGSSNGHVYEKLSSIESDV

SMILES | Bmax [1] | Ratio [2] | Bmax [3] | Bmax [4] | Bmax [5] | Ratio [6] | Bmax [7] | Ratio [8] | Ratio [9] | Ratio [10] | Drug uptake (Hippocampus) | Drug uptake (Cerebellum) | Ratio (Nucleic Acid) | Drug uptake (Striatum) | Kd [11] | Drug uptake (Brain) | Kd [12] | Kd [13] | Kd [14] | Drug uptake [15] | other results
Cc1ccc(COC(=O)N2CC[C@@H](CNc3ncccn3)[C@H](F)C2)cc1 (racemic) | 1.58 pmol | 25 | 1.05 pmol | 0.86 pmol | 0.69 pmol | 22 | 0.77 pmol | 21 | 37 | 17 |  |  |  |  |  |  |  |  |  |  | 
Cc1ccc(COC(=O)N2CC[C@H](CNc3ncccn3)[C@H](F)C2)cc1 (racemic) | 1.65 pmol | 15 | 1.41 pmol | 1.12 pmol | 1.05 pmol | 19 | 1.5 pmol | 15 | 18 | 8 |  |  |  |  |  |  |  |  |  |  | 
Cc1ccc(COC(=O)N2CC[C@@H](CNc3ncccn3)[C@H]([18F])C2)cc1 (racemic) |  |  |  |  |  |  |  |  |  |  | 84% | Not Active | 6.4 | Active | 7.1 nM | Not Active | 5.4 nM | 1.9 nM | 3.2 nM | Not Active | Drug uptake [16]: Active; logD at 40 min, 10 µM [17]: 2.66; Drug uptake (Cortex): Active; Drug uptake (Thalamus): 62%; Kd [18]: 5.1 nM
Cc1ccc(COC(=O)N2CC[C@H](CNc3ncccn3)[C@H]([18F])C2)cc1 (racemic) |  |  |  |  |  |  |  |  |  |  | 91% | Not Active | 12.1 | Active | 9.1 nM | Not Active | 15.2 nM | 5.9 nM | 9.8 nM | Not Active | Drug uptake [16]: Active; logD at 40 min, 10 µM [17]: 2.8; Drug uptake (Cortex): Active; Drug uptake (Thalamus): 76%; Kd [18]: 9.3 nM

Reference: ChEMBL document CHEMBL2034845, “Synthesis and in vitro characterization of trans- and cis-[(18)F]-4-methylbenzyl 4-[(pyrimidin-2-ylamino)methyl]-3-fluoropiperidine-1-carboxylates as new potential PET radiotracer candidates for the NR2B subtype N-methyl-D-aspartate receptor” (Eur J Med Chem, 2012)
